Structures are written as SMILES.

Assay [1] deals with K562. As to the kind of experiment: Antiproliferative activity against human K562 cells after 48 hrs by trypan blue dye exclusion assay. Type of assay: functional, cell-based. As to conditions: K562, 48 h.
Assay [2] concerns K562. As to the kind of experiment: Cell cycle arrest in human K562 cells assessed as accumulation at G1 phase at 5 uM for 24 hrs by propidium iodide staining based flow cytometry (reference value: 39.27%). Type of assay: functional. A digest of the protocol: (§1)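 K562 cells were exposed to compound for 24 h. They were then washed in ice-cold PBS and resuspended at 1×10^6/mL in a hypotonic solution of propidium iodide 50 µg/mL in 0.1% sodium citrate with 0.03% NP-40. After 30 min, DNA content was read by flow cytometry as single-parameter histograms and cell cycle phase distribution (%) was modelled.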
In general terms: In flow cytometry, cells or beads pass a laser one at a time.

Assay [3] deals with T1, Signal transducer and activator of transcription 5A (Homo sapiens) (UniProt P42229).
T1 sequence (whole entry): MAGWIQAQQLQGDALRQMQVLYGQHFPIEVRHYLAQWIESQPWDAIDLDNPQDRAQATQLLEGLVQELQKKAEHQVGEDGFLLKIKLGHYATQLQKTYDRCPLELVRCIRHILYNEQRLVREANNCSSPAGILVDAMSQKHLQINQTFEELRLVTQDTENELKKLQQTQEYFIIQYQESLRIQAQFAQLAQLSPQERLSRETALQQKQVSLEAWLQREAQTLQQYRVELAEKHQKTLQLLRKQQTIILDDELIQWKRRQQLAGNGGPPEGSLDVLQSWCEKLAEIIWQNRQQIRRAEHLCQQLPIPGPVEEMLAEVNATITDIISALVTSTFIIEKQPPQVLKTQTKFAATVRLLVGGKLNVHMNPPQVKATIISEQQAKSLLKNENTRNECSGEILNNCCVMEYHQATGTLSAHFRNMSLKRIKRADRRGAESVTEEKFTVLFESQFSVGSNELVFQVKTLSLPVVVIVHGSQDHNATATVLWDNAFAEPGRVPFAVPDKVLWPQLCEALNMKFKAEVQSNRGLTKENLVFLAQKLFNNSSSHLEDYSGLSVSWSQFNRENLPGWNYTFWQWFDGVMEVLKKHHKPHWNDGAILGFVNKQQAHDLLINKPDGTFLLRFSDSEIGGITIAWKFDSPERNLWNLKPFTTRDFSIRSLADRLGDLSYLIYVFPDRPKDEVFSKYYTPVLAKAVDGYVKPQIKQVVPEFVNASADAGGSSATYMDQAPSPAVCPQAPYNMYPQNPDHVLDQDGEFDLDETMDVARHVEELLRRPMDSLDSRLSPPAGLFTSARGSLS
The assay is described as follows: Inhibition of STAT5 phosphorylation in human K562 cells at 5 uM after 24 hrs by flow cytometry (reference value: 315.56). Format: cell-based. In outline: (§2)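 After 24 h exposure, about 1×10^6 K562 cells were PBS-washed and fixed/permeabilised for 20 min at 4 °C. They were then stained for 30 min at 4 °C with PE-conjugated anti-pSTAT5 monoclonal antibody, with an isotype antibody as control. Median fluorescence was read by flow cytometry and compared with untreated cells stained for pSTAT5.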

For another assay, the target named is Tubulin (Bos taurus, UniProt Q6B856+Q862L2+Q862F3). As to the kind of experiment: Inhibition of bovine brain tubulin polymerization by spectrophotometry. In outline:
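Bovine brain tubulin (10 µM) was pre-incubated with varying compound concentrations in glutamate buffer at 30 °C, then cooled to 0 °C. GTP was added ([…] final) and the mixture warmed to 30 °C. Assembly was followed by turbidity at 350 nm.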

For assay [4], the system named is K562. The assay is described as follows: Cell cycle arrest in human K562 cells assessed as accumulation at S-phase at 5 uM for 24 hrs by propidium iodide staining based flow cytometry (reference value: 47.84%). Type of assay: functional. A digest of the protocol:
as §1

The test system of assay [5] is K562. As to the kind of experiment: Induction of apoptosis in human K562 cells after 48 hrs by annexinV and propidium iodide staining based flow cytometry. To be noted: K562, 48 h. Type of assay: functional, cell-based. In outline: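 After 48 h drug exposure, 1×10^6 cells were washed in PBS and spun at 200×g for 5 min. They were stained with FITC-annexin V plus propidium iodide for 15 min at 20 °C and annexin V-positive cells counted by flow cytometry. Apoptosis was also scored morphologically with acridine orange/ethidium bromide, counting at least 300 cells. AC50 is the concentration inducing apoptosis in 50% of cells; mean ± SE from two to three experiments.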

Assay [6] relates to K562. The assay is described as follows: Cell cycle arrest in human K562 cells assessed as accumulation at G2M-phase at 5 uM for 24 hrs by propidium iodide staining based flow cytometry (reference value: 12.89%). Type of assay: functional. A digest of the protocol: as §1
For assay [7], the system named is K562. The assay is described as follows: Potency index, ratio IC50 of imatinib mesilate to IC50 of compound for antiprolifertive activity against human K562. Format: functional. A digest of the protocol: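 K562 cells grown in RPMI 1640 with 10% FCS at 37 °C, 5% CO2. 2×10^5 cells/mL exposed to a range of concentrations for 48 h. Viable cells counted by trypan blue exclusion, as % of control.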

Assay [8] concerns the target T1, Signal transducer and activator of transcription 5A (Homo sapiens). As to the kind of experiment: Inhibition of STAT5 phosphorylation in human K562 cells at 0.5 uM after 24 hrs by flow cytometry (reference value: 315.56). Type of assay: cell-based. A digest of the protocol: as §2
The subject of assay [9] is K562. As to the kind of experiment: Cell cycle arrest in human K562 cells assessed as accumulation at G2M-phase at 0.5 uM for 24 hrs by propidium iodide staining based flow cytometry (reference value: 12.89%). Type of assay: functional. A digest of the protocol:
(§3)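 K562 cells in RPMI 1640 with 10% FCS, penicillin/streptomycin and L-glutamine, 5% CO2, 37 °C; exposed 24 h. Cells washed in ice-cold PBS, resuspended at 1×10^6/mL in hypotonic solution of propidium iodide 50 µg/mL in 0.1% sodium citrate plus 0.03% nonidet P-40 for 30 min. DNA content read as single-parameter flow cytometry histograms; phase distribution modelled.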

Assay [10] has as its target T1, Signal transducer and activator of transcription 5A (Homo sapiens). The assay is described as follows: Inhibition of STAT5 phosphorylation in human K562 cells at 0.5 uM after 24 hrs by flow cytometry relative to control. Format: cell-based. A digest of the protocol: as §2
For assay [11], the system named is K562. The assay is described as follows: Potency index, ratio AC50 of imatinib mesilate to AC50 of compound for induction of apoptosis in human K562. Type of assay: functional. In outline:
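K562 cells in RPMI 1640 with 10% FCS, treated 48 h over a concentration range. Apoptosis scored morphologically after acridine orange/ethidium bromide staining (≥300 cells counted, chromatin condensation, apoptotic bodies) and by annexin V-FITC/propidium iodide flow cytometry. AC50 is the concentration giving 50% apoptotic cells, mean ± SE of 2–3 experiments.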

In assay [12] the test system is K562. As to the kind of experiment: Cell cycle arrest in human K562 cells assessed as accumulation at S-phase at 0.5 uM for 24 hrs by propidium iodide staining based flow cytometry (reference value: 47.84%). Format: functional. In outline:
as §3

Assay [13] deals with K562. As to the kind of experiment: Cell cycle arrest in human K562 cells assessed as accumulation at G1 phase at 0.5 uM for 24 hrs by propidium iodide staining based flow cytometry (reference value: 39.27%). Format: functional. In outline:
as §3

The species entered for a further assay is Bos taurus. As to the kind of experiment: Inhibition of [3H]colchicine binding to bovine tubulin at 5 uM by DEAE-cellulose filter method. A digest of the protocol:
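Reaction mixtures contained 1 µM tubulin, 5 µM [3H]colchicine and 5 µM test compound. Result is given as % inhibition of colchicine binding ± SD.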

The test system of assay [14] is K562. The assay is described as follows: Cell cycle arrest in human K562 cells assessed as accumulation at S-phase at 1 uM for 24 hrs by propidium iodide staining based flow cytometry (reference value: 47.84%). Type of assay: functional. A digest of the protocol: as §1
Assay [15] deals with T1, Signal transducer and activator of transcription 5A (Homo sapiens). As to the kind of experiment: Inhibition of STAT5 phosphorylation in human K562 cells at 1 uM after 24 hrs by flow cytometry (reference value: 315.56). Format: cell-based. A digest of the protocol: as §2
The test system of assay [16] is K562. As to the kind of experiment: Cell cycle arrest in human K562 cells assessed as accumulation at G2M-phase at 1 uM for 24 hrs by propidium iodide staining based flow cytometry (reference value: 12.89%). Format: functional. A digest of the protocol: as §1
Assay [17] concerns K562. As to the kind of experiment: Cell cycle arrest in human K562 cells assessed as accumulation at G1 phase at 1 uM for 24 hrs by propidium iodide staining based flow cytometry (reference value: 39.27%). Type of assay: functional. In outline: as §1

The IC50 is the point on the concentration scale where inhibition reaches its midpoint. Low values mean inhibition by little substance, high ones a need for much substance. What is called AC50 is the concentration giving half of the maximal activity seen. The low end stands for activity at low concentration, the high end for activity only at high concentration. For `O=C(CI)Nc1c(C(=O)c2ccccc2)oc2ccccc12`, the IC50 was 1000 nM in the assay on K562 [1] and over 20000 nM at Tubulin. In addition, the Activity came to 68.32% with K562 [2], 20.28% in the assay on K562 [4] and 11.4% in the assay on K562 [6]. The same compound gave a Flu intensity in assay [3] of 103. The same compound came in with a half-maximal activity concentration (AC50) in the assay with K562 [5] of 5900 nM.
In general, inhibition refers to how much of the control response was suppressed. Low readings indicate a response near the control, high ones a response far below the control. Turning to `COc1cc2oc(C(=O)c3cc(OC)c(OC)c(OC)c3)c(C)c2cc1NC(=O)CI`, the “Ratio IC50” value with K562 [7] is given as 3.1; in the assay with K562 [11] it was 2.7. Besides, inhibition in the assay on K562 [1] was half-maximal at 70 nM (IC50). The compound further yielded a Flu intensity in assay [8] of 176. For the same compound, the Activity with K562 [9] stood at 28.76%; with K562 [12] it was 35.47%; with K562 [13] it was 35.78%. Moreover, the inhibition in assay [10] is 44%. The AC50 with K562 [5] is 250 nM.
In the case of `COc1cc(C(=O)c2sc3c(C)cccc3c2NC(=O)CI)cc(OC)c1OC`, the IC50 was 400 nM in the assay on K562 [1] and 1100 nM on Tubulin. In addition, the inhibition in the assay filed under Bos taurus amounted to 65%. Also, the values for the Activity with K562 [14], with K562 [16] and in the assay on K562 [17] were 17.13%, 2.99% and 79.88%, respectively. Besides, the Flu intensity in [15] stood at 45.2. In the assay with K562 [5], this compound showed an AC50 of 2800 nM.

(Values after ChEMBL document CHEMBL3745692, “Novel iodoacetamido benzoheterocyclic derivatives with potent antileukemic activity are inhibitors of STAT5 phosphorylation” (Eur J Med Chem, 2016).)
